Measurements taken from ChEMBL document CHEMBL2434885, “cis-Dichloroplatinum(II) complexes tethered to dibenzo[c,h][1,6]naphthyridin-6-ones: synthesis and cytotoxicity in human cancer cell lines in vitro” (Eur J Med Chem, 2013).
pIC50: −log10 of the molar value.

Assays:
Format in all cases: functional, cell-based
SW480 = assay: Cytotoxicity against human SW480 cells after 72 hrs by crystal-violet staining-based spectrophotometric analysis; conditions: SW480, 72 h
Summary of the method: (§1)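 Subconfluent, exponentially growing, mycoplasma-free monolayers in RPMI 1640 + 10% FBS, 5% CO2. Cells treated 72 h with 0–500 µM (compounds in physiological serum, or in DMF at ≤3% final). Cells then PBS-washed, ethanol-fixed, stained with 1% crystal violet and eluted in 33% acetic acid, with A570 read. Triplicates, three independent experiments. IC50 taken from concentration–response curves as 50% growth inhibition.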

HT-29 = assay: Cytotoxicity against human HT-29 cells after 72 hrs by crystal-violet staining-based spectrophotometric analysis; conditions: HT-29, 72 h; summary of the method: as §1
HCT-116 = assay: Cytotoxicity against human HCT116 cells after 72 hrs by crystal-violet staining-based spectrophotometric analysis; conditions: HCT-116, 72 h; summary of the method: as §1

`NCCNCCn1c(=O)c2cc([N+](=O)[O-])ccc2c2cnc3cc4c(cc3c21)OCO4` showed a pIC50 (SW480) of 4.39, a pIC50 (HT-29) of 4.37 and a pIC50 (HCT-116) of 4.60.

Compound `NCCNCCCCn1c(=O)c2cc([N+](=O)[O-])ccc2c2cnc3cc4c(cc3c21)OCO4` has a pIC50 (SW480) of 4.36, a pIC50 (HT-29) of 4.39 and a pIC50 (HCT-116) of 4.51.

Work on `NCCNCCCCCCn1c(=O)c2cc([N+](=O)[O-])ccc2c2cnc3cc4c(cc3c21)OCO4` yielded a pIC50 (SW480) of 4.62, a pIC50 (HT-29) of 4.51 and a pIC50 (HCT-116) of 4.81.

Compound `NCCNCCCn1c(=O)c2cc([N+](=O)[O-])ccc2c2cnc3cc4c(cc3c21)OCO4` has a pIC50 (SW480) of 4.52, a pIC50 (HT-29) of 4.65 and a pIC50 (HCT-116) of 4.92.

`NCCNCCCCCn1c(=O)c2cc([N+](=O)[O-])ccc2c2cnc3cc4c(cc3c21)OCO4` showed a pIC50 (SW480) of 4.29, a pIC50 (HT-29) of 4.32 and a pIC50 (HCT-116) of 4.60.
